Data from ChEMBL document CHEMBL1221201, “Extension of Drosophila melanogaster life span with a GPCR peptide inhibitor” (Nat Chem Biol, 2007).
Calls of active or inactive are those of the source. The calls are words filed in the database; no cut-off is given here.

Key:
Drosophila melanogaster [1] = assay: Increase in life span of Drosophila melanogaster GAL-4/UAS--[…] transgene insertion line 41.2 at 29 degC; type: functional
[2] = Binding affinity to G-protein coupled receptor MthW12S mutant of Drosophila melanogaster 300 nM by fluorescence microscopy
How it was run: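 Intrinsic Trp fluorescence with excitation at 295 nm. 300 nM peptide was titrated with Trp-less Mth W120S ectodomain, emission read at 345 nm, in 10 mM KH2PO4 pH 7.2, 150 mM NaCl. Complexes were mixed for 5 min in a stirred cell before reading. KD came from the titration.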

[3] = biological target: T1, G-protein coupled receptor Mth (Drosophila melanogaster) (UniProt O97148); assay: Binding affinity to Drosophila melanogaster full-length Mth-GFP transfected into CHO cells at 150 nM by fluorescence microscopy
T1 sequence (whole entry): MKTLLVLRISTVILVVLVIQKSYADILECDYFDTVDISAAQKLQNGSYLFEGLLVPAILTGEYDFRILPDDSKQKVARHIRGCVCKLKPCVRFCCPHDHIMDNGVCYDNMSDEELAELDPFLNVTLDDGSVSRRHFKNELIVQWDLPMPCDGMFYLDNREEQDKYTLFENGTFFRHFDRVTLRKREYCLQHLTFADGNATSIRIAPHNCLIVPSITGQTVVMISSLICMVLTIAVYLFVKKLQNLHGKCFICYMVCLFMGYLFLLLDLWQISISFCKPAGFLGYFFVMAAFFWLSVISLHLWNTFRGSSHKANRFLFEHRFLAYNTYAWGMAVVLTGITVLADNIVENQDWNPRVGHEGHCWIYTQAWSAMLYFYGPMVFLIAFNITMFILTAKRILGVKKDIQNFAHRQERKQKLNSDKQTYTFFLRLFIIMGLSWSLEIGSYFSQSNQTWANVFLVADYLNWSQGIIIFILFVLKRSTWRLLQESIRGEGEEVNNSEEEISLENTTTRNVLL

Drosophila melanogaster [4] = assay: Increase in mean life span of Drosophila melanogaster GAL4/UAS--[…] transgene insertion line 41.6 at 29 degC; type: functional
[5] = biological target: T1, G-protein coupled receptor Mth (Drosophila melanogaster); assay: Inhibition of Drosophila melanogaster Mth […] transfected into human HEK cells assessed as inhibition of N-Stunted-induced Mth signaling up to 10 uM; type: cell-based; conditions: HEK293
How it was run: (§1)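 HEK 293 cells stably expressing Mth-B were plated on Matrigel and loaded with 4 μM Fluo-4 (45 min at room temperature, then 15 min at 37 °C) in HEPES pH 7.5 HBSS buffer with BSA and 2.5 mM probenecid. After baseline readings, antagonist was added, followed by agonist peptide. Calcium fluorescence (ex 494/em 520 nm) was read for ~5 min. Values were background-subtracted and fitted to sigmoidal curves.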

Drosophila melanogaster [6] = assay: Increase in life span of Drosophila melanogaster GAL-4/UAS--[…] transgene insertion line 11.1 at 29 degC; type: functional
[7] = biological target: T2, G-protein coupled receptor Mth (Drosophila melanogaster, UniProt O97148); assay: Binding affinity to Drosophila melanogaster Mth ectodomain
T2 sequence (O97148 whole entry): T1 sequence (whole entry)
How it was run: (§2)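 Mth ectodomain (His6-tagged, C-terminal biotinylation tag, expressed in baculovirus-infected High 5 cells, biotinylated with BirA) immobilized at ~500 RU. Peptide was injected at the indicated concentrations, 45 μl per injection. Sensorgrams were double-referenced against a negative control flow cell and averaged buffer blanks. Kinetic parameters came from a global fit to a 1:1 bimolecular interaction model.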

Drosophila melanogaster [8] = assay: Increase in maximal life span of Drosophila melanogaster GAL4/UAS--[…] transgene insertion line 41.6 at 29 degC; type: functional
Drosophila melanogaster [9] = assay: Increase in mean life span of Drosophila melanogaster GAL-4/UAS--[…] transgene insertion line 41.6 at 25 degC; type: functional
How it was run: (§3)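 da-GAL4-driven UAS–R8-12 insertion line 41.6 male adults were maintained at 25 °C and followed by survival curves. Mean and maximal adult lifespans are the average of two independent trials, with about 90 to 120 flies per curve.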

[10] = biological target: T2, G-protein coupled receptor Mth; assay: Inhibition of Drosophila melanogaster Mth […] transfected into human HEK cells assessed as inhibition of N-Stunted-induced Mth signaling; type: cell-based, HEK293; how it was run: as §1
Drosophila melanogaster [11] = assay: Increase in maximal life span of Drosophila melanogaster GAL-4/UAS--[…] transgene insertion line 41.6 at 25 degC; type: functional; how it was run: as §3
Drosophila melanogaster [12] = assay: Displacement of radiolabeled full-length R8-01 mRNA from Drosophila melanogaster Mth ectodomain at 10 uM
How it was run: (§4)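 35S-methionine-labelled RNA-peptide fusions were RNase-treated and bound to Mth ectodomain immobilized on NeutrAvidin-agarose (~1 mg Mth per ml matrix). For competition, unlabelled peptide at various concentrations was included in the binding buffer during the initial binding step.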

Drosophila melanogaster [13] = assay: Displacement of radiolabeled full-length R8-01 mRNA from Drosophila melanogaster Mth ectodomain up to 150 uM; how it was run: as §4
Drosophila melanogaster [14] = assay: Displacement of radiolabeled 30-mer synthetic peptide mRNA from Drosophila melanogaster Mth ectodomain at 30 uM; how it was run: as §4
[15] = biological target: T1, G-protein coupled receptor Mth (Drosophila melanogaster); assay: Binding affinity to Drosophila melanogaster Mth ectodomain transfected in CHO cells up to 5 uM by SPR
[16] = biological target: T1, G-protein coupled receptor Mth (Drosophila melanogaster); assay: Binding affinity to Drosophila melanogaster Mth ectodomain at 1500 nM measured by SPR; how it was run: as §2
[17] = biological target: T1, G-protein coupled receptor Mth (Drosophila melanogaster); assay: Binding affinity to Drosophila melanogaster Mth ectodomain at 900 nM measured by SPR; how it was run: as §2
[18] = biological target: T1, G-protein coupled receptor Mth (Drosophila melanogaster); assay: Binding affinity to Drosophila melanogaster Mth ectodomain at 300 nM measured by SPR; how it was run: as §2
[19] = biological target: T1, G-protein coupled receptor Mth (Drosophila melanogaster); assay: Binding affinity to Drosophila melanogaster Mth ectodomain at 100 nM measured by SPR; how it was run: as §2
Drosophila melanogaster [20] = assay: Displacement of radiolabeled full-length R8-04 mRNA from Drosophila melanogaster Mth ectodomain at 10 uM; how it was run: as §4

## H-RLVWIVRSRHFGPRLRMALLGSDRKMW-OH
Drosophila melanogaster [1]
  Activity: 31%
[2]
  Kd: 15 nM
[3]
  Activity: Active
Drosophila melanogaster [4]
  Activity: 38%
[5]
  inhibition: inactive
Drosophila melanogaster [6]
  Activity: 40%
[7]
  Kd: 18 nM
Drosophila melanogaster [8]
  Activity: 26%
Drosophila melanogaster [9]
  Activity: 49%
[10]
  IC50: 45 nM
Drosophila melanogaster [11]
  Activity: 36%

## H-NVSWGSFPSSWLQRYYLAKRREADVTL-OH
Drosophila melanogaster [12]
  Activity: 96%
Drosophila melanogaster [13]
  Activity: inactive
[7]
  Kd: 31 nM
Drosophila melanogaster [14]
  Activity: 79%

## H-RYVWYLRTKHRRSLRLRSACARGSSA-OH
[7]
  Kd: < 30 nM

## H-MAPRAVAIQRAIQAMFRLAGY-OH
[15]
  Activity: inactive

## H-GDDMYRIREFLANYRPIWVMRSNLAQL-OH
[7]
  Kd: < 30 nM

## H-VRIGYTSKPGGMNPGNSYTMSIIRMLI-OH
[16]
  Activity: Active
[17]
  Activity: Active
[18]
  Activity: Active
[7]
  Kd: 326 nM
[19]
  Activity: Active
Drosophila melanogaster [20]
  Activity: 94%

## CC[C@H](C)[C@H](NC(=O)[C@H](C)NC(=O)[C@H](CCCNC(=N)N)NC(=O)[C@H](CCC(N)=O)NC(=O)[C@@H](NC(=O)[C@H](Cc1c[nH]c2ccccc12)NC(=O)[C@@H](NC(=O)[C@H](C)NC(=O)[C@H](CCCNC(=N)N)NC(=O)[C@@H]1CCCN1C(=O)[C@@H](C)N)C(C)C)[C@@H](C)CC)C(=O)N[C@@H](CCC(N)=O)C(=O)N[C@@H](C)C(=O)N[C@@H](CCSC)C(=O)N[C@@H](Cc1ccccc1)C(=O)N[C@@H](CCCNC(=N)N)C(=O)N[C@@H](CC(C)C)C(=O)N[C@@H](C)C(=O)N[C@@H](CO)C(=O)N[C@@H](CCCNC(=N)N)C(=O)N[C@@H](CCC(N)=O)C(=O)N[C@@H](CCC(=O)O)C(=O)N[C@@H](CO)C(=O)N[C@@H](CCCCN)C(=O)N[C@@H](C)C(=O)N[C@@H](Cc1ccccc1)C(=O)N[C@@H](CC(N)=O)C(=O)O
[5]
  inhibition: inactive

## CC[C@H](C)[C@H](NC(=O)[C@H](C)NC(=O)[C@H](CCCNC(=N)N)NC(=O)[C@H](CCC(N)=O)NC(=O)[C@@H](NC(=O)[C@H](Cc1c[nH]c2ccccc12)NC(=O)[C@@H](NC(=O)[C@H](C)NC(=O)[C@H](CCCNC(=N)N)NC(=O)[C@@H]1CCCN1C(=O)[C@H](C)N)C(C)C)[C@@H](C)CC)C(=O)N[C@@H](CCC(N)=O)C(=O)N[C@@H](C)C(=O)N[C@@H](CCSC)C(=O)N[C@@H](Cc1ccccc1)C(=O)N[C@@H](CCCNC(=N)N)C(=O)N[C@@H](CC(C)C)C(=O)N[C@@H](C)C(=O)N[C@@H](CO)C(=O)N[C@@H](CCCNC(=N)N)C(=O)N[C@@H](CCC(N)=O)C(=O)N[C@@H](CCC(=O)O)C(=O)N[C@@H](CO)C(=O)N[C@@H](CCCCN)C(=O)N[C@@H](C)C(=O)N[C@@H](Cc1ccccc1)C(=O)N[C@@H](CC(N)=O)C(=O)O
[7]
  Kd: 18 nM
[10]
  IC50: 115 nM

## H-MAPRAVWIQAAIQAMFRLA-OH
[15]
  Activity: inactive
